{"source": "ChEMBL document CHEMBL1799966", "about": "“Synthesis and anticancer activity of oxindole derived imidazo[1,5-a]pyrazines” (Eur J Med Chem, 2011)", "key": {"OVCAR-3": {"test_system": "OVCAR-3", "assay": "Cytotoxicity against human OVCAR3 cells", "assay_type": "functional", "in_short": "(§1)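 NCI 60-cell panel second-stage testing by NCI standard procedures. Compound was dissolved in DMSO and tested at five 10-fold dilutions: 10^-4, 10^-5, 10^-6, 10^-7 and 10^-8 M.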"}, "A549 [1]": {"test_system": "A549", "assay": "Induction of apoptosis in human A549 cells assessed as viable cells at 6.5 uM after 48 hrs using Annexin V-FITC and PI staining by flow cytometry (reference value: 11.1 %)", "assay_type": "functional", "conditions": "A549, 48 h, read-out: Activity"}, "A549 [2]": {"test_system": "A549", "assay": "Induction of cell cycle arrest in human A549 cells assessed as accumulation at sub G1 phase at 6.5 uM after 48 hrs by propidium iodide staining-based FACS analysis (reference value: 1.02 %)", "assay_type": "functional", "in_short": "(§2)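 A549 cells (1 × 10^6) in six-well plates received 6.5 µM (final) for 24 h or 48 h. Floating and adherent cells were fixed in 70% ethanol, washed in PBS, then stained for 20 min with 50 µg/mL propidium iodide in hypotonic citrate/Triton X-100 buffer with DNase-free RNase A. Cells were analysed by FACS.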"}, "A549 [3]": {"test_system": "A549", "assay": "Induction of cell cycle arrest in human A549 cells assessed as accumulation at G2/M phase at 6.5 uM after 24 hrs by propidium iodide staining-based FACS analysis (reference value: 20.92 %)", "assay_type": "functional", "in_short": "as §2"}, "A549 [4]": {"test_system": "A549", "assay": "Induction of apoptosis in human A549 cells assessed as nuclear fragmentation at 6.5 uM after 24 to 48 hrs by Hoechst 33342 staining", "assay_type": "functional, cell-based", "in_short": "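A549 cells were grown 24 h on coverslips at 10,000 cells, then exposed to 6.5 µM for 24 h and 48 h, with 0.001% DMSO vehicle controls. Hoechst 33342 (0.5 µg/mL) with 4% paraformaldehyde was applied for 30 min at 37 °C. Random fields were examined by fluorescence microscopy, scoring relative fluorescence and nuclear fragmentation.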"}, "SN12C": {"test_system": "SN12C", "assay": "Cytotoxicity against human SN12C cells", "assay_type": "functional", "in_short": "(§3)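 NCI 60-cell-line panel protocol. Primary screen used a single 10^-5 M concentration with 48 h incubation, and percent growth was read against untreated cells by sulforhodamine B protein staining. The five-dose follow-up used a DMSO solution at five 10-fold dilutions from 10^-4 to 10^-8 M.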"}, "KM12": {"test_system": "KM12", "assay": "Cytotoxicity against human KM12 cells", "assay_type": "functional", "in_short": "as §1"}, "A549 [5]": {"test_system": "A549", "assay": "Induction of apoptosis in human A549 cells assessed as pre-necrotic cells at 6.5 uM after 24 hrs using Annexin V-FITC and PI staining by flow cytometry (reference value: 0.5 %)", "assay_type": "functional"}, "A549 [6]": {"test_system": "A549", "assay": "Induction of apoptosis in human A549 cells assessed as intraneucleosomal DNA fragmentation at 6.5 uM after 24 to 48 hrs by agarose gel electrophoresis technique", "assay_type": "functional, cell-based", "in_short": "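After 24 h and 48 h at 6.5 µM, A549 cells were pelleted, washed in PBS and lysed. The supernatant was treated with SDS and RNase A for 2 h at 56 °C, then proteinase K. DNA was precipitated with ammonium acetate and ice-cold ethanol at −80 °C for 1 h, washed in 80% ethanol, dissolved in TE, and run on 2% agarose gel.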"}, "A549 [7]": {"test_system": "A549", "assay": "Induction of apoptosis in human A549 cells assessed as viable cells at 6.5 uM after 24 hrs using Annexin V-FITC and PI staining by flow cytometry (reference value: 11.1 %)", "assay_type": "functional", "conditions": "A549, 24 h, read-out: Activity"}, "U-251": {"test_system": "U-251", "assay": "Cytotoxicity against human U251 cells", "assay_type": "functional", "in_short": "as §3"}, "A549 [8]": {"test_system": "A549", "assay": "Induction of apoptosis in human A549 cells assessed as apoptotic cells at 6.5 uM after 48 hrs using Annexin V-FITC and PI staining by flow cytometry (reference value: 2.6 %)", "assay_type": "functional"}, "OVCAR-8": {"test_system": "OVCAR-8", "assay": "Cytotoxicity against human OVCAR8 cells", "assay_type": "functional", "in_short": "as §1"}, "A498": {"test_system": "A498", "assay": "Cytotoxicity against human A498 cells", "assay_type": "functional", "in_short": "as §1"}, "A549 [9]": {"test_system": "A549", "assay": "Induction of apoptosis in human A549 cells assessed as apoptotic cells at 6.5 uM after 24 hrs using Annexin V-FITC and PI staining by flow cytometry (reference value: 2.6 %)", "assay_type": "functional"}, "A549 [10]": {"test_system": "A549", "assay": "Induction of cell cycle arrest in human A549 cells assessed as accumulation at sub G1 phase at 6.5 uM after 24 hrs by propidium iodide staining-based FACS analysis (reference value: 1.02 %)", "assay_type": "functional", "in_short": "as §2"}, "A549 [11]": {"test_system": "A549", "assay": "Induction of cell cycle arrest in human A549 cells assessed as accumulation at G0/G1 phase at 6.5 uM after 24 hrs by propidium iodide staining-based FACS analysis (reference value: 56.26 %)", "assay_type": "functional", "in_short": "as §2"}, "OVCAR-5": {"test_system": "OVCAR-5", "assay": "Cytotoxicity against human OVCAR5 cells", "assay_type": "functional", "in_short": "as §1"}, "SK-MEL-28": {"test_system": "SK-MEL-28", "assay": "Cytotoxicity against human SK-MEL-28 cells", "assay_type": "functional", "in_short": "as §3"}, "HT-29": {"test_system": "HT-29", "assay": "Cytotoxicity against human HT-29 cells", "assay_type": "functional", "in_short": "as §1"}, "A549 [12]": {"test_system": "A549", "assay": "Growth inhibition of human A549 cells", "assay_type": "functional, cell-based", "in_short": "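MTT reduction assay. Cells were seeded at 1 × 10^4 per well in DMEM with 10% FBS and pre-incubated 24 h at 37 °C under CO2. Compounds were diluted in medium and incubated 24 h. Medium was then removed, MTT (5 mg/mL stock) added for 4 h, formazan dissolved in DMSO, and absorbance read at 540 nm.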"}, "SNB-19": {"test_system": "SNB-19", "assay": "Cytotoxicity against human SNB19 cells", "assay_type": "functional", "in_short": "as §3"}, "PC-3": {"test_system": "PC-3", "assay": "Cytotoxicity against human PC3 cells", "assay_type": "functional", "in_short": "as §1"}, "A549 [13]": {"test_system": "A549", "assay": "Induction of cell cycle arrest in human A549 cells assessed as accumulation at G2/M phase at 6.5 uM after 48 hrs by propidium iodide staining-based FACS analysis (reference value: 20.92 %)", "assay_type": "functional", "in_short": "as §2"}}, "note": "Active and inactive are the calls of the source. The calls are words filed in the database; no cut-off is given here.", "data": [{"smiles": "O=C1Nc2ccccc2/C1=C\\c1nc(-c2ccccc2F)n2ccccc12", "values": [{"measurement": "GI50", "setting": "OVCAR-3", "value": 1.9, "unit": "µM"}, {"measurement": "viability at 6.5 µM", "setting": "A549 [1]", "value": 8.3, "unit": "%"}, {"measurement": "Activity", "setting": "A549 [2]", "value": 6.56, "unit": "%"}, {"measurement": "Activity", "setting": "A549 [3]", "value": 17.46, "unit": "%"}, {"measurement": "Activity", "setting": "A549 [4]", "value": "Active"}, {"measurement": "GI50", "setting": "SN12C", "value": 4.32, "unit": "µM"}, {"measurement": "GI50", "setting": "KM12", "value": 3.49, "unit": "µM"}, {"measurement": "Activity", "setting": "A549 [5]", "value": 0.1, "unit": "%"}, {"measurement": "Activity", "setting": "A549 [6]", "value": "Active"}, {"measurement": "viability at 6.5 µM", "setting": "A549 [7]", "value": 31.2, "unit": "%"}, {"measurement": "GI50", "setting": "U-251", "value": 2.57, "unit": "µM"}, {"measurement": "Activity", "setting": "A549 [8]", "value": 87.4, "unit": "%"}, {"measurement": "GI50", "setting": "OVCAR-8", "value": 2.49, "unit": "µM"}, {"measurement": "GI50", "setting": "A498", "value": 2.81, "unit": "µM"}, {"measurement": "Activity", "setting": "A549 [9]", "value": 61.5, "unit": "%"}, {"measurement": "Activity", "setting": "A549 [10]", "value": 1.19, "unit": "%"}, {"measurement": "Activity", "setting": "A549 [11]", "value": 66.2, "unit": "%"}, {"measurement": "GI50", "setting": "OVCAR-5", "value": 1.8, "unit": "µM"}, {"measurement": "GI50", "setting": "SK-MEL-28", "value": 3.71, "unit": "µM"}, {"measurement": "GI50", "setting": "HT-29", "value": 3.5, "unit": "µM"}, {"measurement": "IC50", "setting": "A549 [12]", "value": 6.5, "unit": "µM"}, {"measurement": "GI50", "setting": "SNB-19", "value": 4.7, "unit": "µM"}, {"measurement": "GI50", "setting": "PC-3", "value": 6.81, "unit": "µM"}, {"measurement": "Activity", "setting": "A549 [13]", "value": 10.12, "unit": "%"}]}]}
